ChEMBL document CHEMBL1777764, “Synthesis and evaluation of 1-(1H-indol-3-yl)ethanamine derivatives as new antibacterial agents” (Bioorg Med Chem, 2011)
Values after ≈ are worked out from the molar mass of the structure shown.

Columns and labels:
Type in all cases: functional
[1] = tested on: Staphylococcus epidermidis; test: Antibacterial activity against Staphylococcus epidermidis CIP 81.55 after 18 hrs by broth microdilution method; conditions: CIP 81.55, 18 h
Outline: (§1)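 MIC by broth microdilution per ISO 20776-1:2006 and CLSI M07-A8. Inoculum 10^6 cfu/ml in Mueller-Hinton broth with compound serially diluted, final concentrations 2 to 128 ug/ml, duplicate rows, no-drug growth control. Incubation 18 h at 37 °C. MIC taken as lowest concentration giving complete inhibition of visible growth. Each compound tested at least twice.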

Staphylococcus aureus [2] = test: Antibacterial activity against Staphylococcus aureus CIP 65.6 after 18 hrs by broth microdilution method; conditions: CIP 65.6, 18 h; outline: as §1
Staphylococcus aureus [3] = test: Antibacterial activity against Staphylococcus aureus CIP 103428 after 18 hrs by broth microdilution method; conditions: CIP 103428, 18 h; outline: as §1
[4] = tested on: Staphylococcus epidermidis; test: Antibacterial activity against Staphylococcus epidermidis ATCC 12228 after 18 hrs by broth microdilution method; conditions: ATCC 12228, 18 h; outline: as §1
Staphylococcus aureus [5] = test: Antibacterial activity against Staphylococcus aureus ATCC 9144 after 18 hrs by broth microdilution method; conditions: ATCC 9144, 18 h; outline: as §1
[6] = tested on: Staphylococcus epidermidis; test: Antibacterial activity against Staphylococcus epidermidis CIP 103627 after 18 hrs by broth microdilution method; conditions: CIP 103627, 18 h; outline: as §1
Staphylococcus aureus [7] = test: Antibacterial activity against Staphylococcus aureus ATCC 25923 after 18 hrs by broth microdilution method; conditions: ATCC 25923, 18 h; outline: as §1
Staphylococcus aureus [8] = test: Antibacterial activity against Staphylococcus aureus ATCC 29213 after 18 hrs by broth microdilution method; conditions: ATCC 29213, 18 h; outline: as §1
Staphylococcus aureus [9] = test: Antibacterial activity against Staphylococcus aureus ATCC 6538 after 18 hrs by broth microdilution method; conditions: ATCC 6538, 18 h; outline: as §1
Streptococcus pneumoniae [10] = test: Antibacterial activity against Streptococcus pneumoniae ATCC 49619 after 18 hrs by broth microdilution method; conditions: ATCC 49619, 18 h
Outline: (§2)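 MIC by broth microdilution per ISO 20776-1:2006 and CLSI M07-A8. Inoculum 10^6 cfu/ml in Mueller-Hinton broth […]. Compound serially diluted, final 2 to 128 ug/ml, duplicate rows, no-drug growth control. Read after 18 h at 37 °C as lowest concentration fully inhibiting visible growth. At least two experiments.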

Staphylococcus aureus [11] = test: Antibacterial activity against vancomycin intermediate Staphylococcus aureus […] after 18 hrs by broth microdilution method
Outline: (§3)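 Broth microdilution following ISO 20776-1:2006 and CLSI M07-A8, in Mueller-Hinton broth. Inoculum was 10^6 cfu/ml, with compound serial dilutions spanning 2 to 128 ug/ml and a compound-free growth control well. Plates were incubated 18 h at 37 °C. MIC was the lowest concentration giving complete inhibition of visible growth. Each compound was tested at least twice.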

Staphylococcus aureus [12] = test: Antibacterial activity against methicillin-resistant Staphylococcus aureus ATCC 33592 after 18 hrs by broth microdilution method; conditions: ATCC 33592, 18 h; outline: as §3
Streptococcus pneumoniae [13] = test: Antibacterial activity against Streptococcus pneumoniae ATCC 6303 after 18 hrs by broth microdilution method; conditions: ATCC 6303, 18 h; outline: as §2
Staphylococcus aureus [14] = test: Antibacterial activity against methicillin-resistant Staphylococcus aureus CIP 65.25 after 18 hrs by broth microdilution method; conditions: CIP 65.25, 18 h; outline: as §3

SMILES	MIC [1]	MIC (Staphylococcus aureus [2])	MIC (Staphylococcus aureus [3])	MIC [4]	MIC (Staphylococcus aureus [5])	MIC [6]	MIC (Staphylococcus aureus [7])	MIC (Staphylococcus aureus [8])	MIC (Staphylococcus aureus [9])	MIC (Streptococcus pneumoniae [10])	MIC (Staphylococcus aureus [11])	MIC (Staphylococcus aureus [12])	MIC (Streptococcus pneumoniae [13])	MIC (Staphylococcus aureus [14])
CC(C)(C)OC(=O)NCC(NO)c1c[nH]c2cc(Br)ccc12 (configuration not stated)	64 µg/mL (≈ 173 µM)	64 µg/mL (≈ 173 µM)	64 µg/mL (≈ 173 µM)	64 µg/mL (≈ 173 µM)	64 µg/mL (≈ 173 µM)	64 µg/mL (≈ 173 µM)	64 µg/mL (≈ 173 µM)	64 µg/mL (≈ 173 µM)	64 µg/mL (≈ 173 µM)	–	–	–	–	–
CC(C)(C)OC(=O)NCC(c1c[nH]c2cccc(Br)c12)N(O)Cc1ccccc1 (configuration not stated)	> 128 µg/mL	> 128 µg/mL	> 128 µg/mL	> 128 µg/mL	> 128 µg/mL	> 128 µg/mL	> 128 µg/mL	> 128 µg/mL	> 128 µg/mL	> 128 µg/mL	> 128 µg/mL	> 128 µg/mL	> 128 µg/mL	> 128 µg/mL
CC(c1c[nH]c2ccc(Br)cc12)N(O)Cc1ccccc1 (configuration not stated)	> 128 µg/mL	> 128 µg/mL	> 128 µg/mL	> 128 µg/mL	> 128 µg/mL	> 128 µg/mL	> 128 µg/mL	> 128 µg/mL	> 128 µg/mL	> 128 µg/mL	> 128 µg/mL	> 128 µg/mL	> 128 µg/mL	> 128 µg/mL
CC(C)(C)OC(=O)NCC(NO)c1c[nH]c2ccc(Cl)cc12 (configuration not stated)	64 µg/mL (≈ 196 µM)	64 µg/mL (≈ 196 µM)	64 µg/mL (≈ 196 µM)	64 µg/mL (≈ 196 µM)	64 µg/mL (≈ 196 µM)	64 µg/mL (≈ 196 µM)	64 µg/mL (≈ 196 µM)	64 µg/mL (≈ 196 µM)	64 µg/mL (≈ 196 µM)	–	–	–	–	–
CC(C)(C)OC(=O)NCC(NO)c1c[nH]c2ccccc12 (configuration not stated)	> 128 µg/mL	> 128 µg/mL	> 128 µg/mL	> 128 µg/mL	> 128 µg/mL	> 128 µg/mL	> 128 µg/mL	> 128 µg/mL	> 128 µg/mL	–	–	–	–	–
CC(C)(C)OC(=O)NCC(c1c[nH]c2ccccc12)N(O)Cc1ccccc1 (configuration not stated)	> 128 µg/mL	> 128 µg/mL	> 128 µg/mL	> 128 µg/mL	> 128 µg/mL	> 128 µg/mL	> 128 µg/mL	> 128 µg/mL	> 128 µg/mL	> 128 µg/mL	> 128 µg/mL	> 128 µg/mL	> 128 µg/mL	> 128 µg/mL
CC(c1c[nH]c2ccc(Cl)cc12)N(O)Cc1ccccc1 (configuration not stated)	> 128 µg/mL	> 128 µg/mL	> 128 µg/mL	> 128 µg/mL	> 128 µg/mL	> 128 µg/mL	> 128 µg/mL	> 128 µg/mL	> 128 µg/mL	> 128 µg/mL	> 128 µg/mL	> 128 µg/mL	> 128 µg/mL	> 128 µg/mL
CC(C)(C)OC(=O)NCC(NO)c1c[nH]c2ccc(F)cc12 (configuration not stated)	> 128 µg/mL	> 128 µg/mL	> 128 µg/mL	> 128 µg/mL	> 128 µg/mL	> 128 µg/mL	> 128 µg/mL	> 128 µg/mL	> 128 µg/mL	–	–	–	–	–
CC(C)CC(c1c[nH]c2ccc(F)cc12)N(O)Cc1ccccc1 (configuration not stated)	64 µg/mL (≈ 196 µM)	64 µg/mL (≈ 196 µM)	64 µg/mL (≈ 196 µM)	64 µg/mL (≈ 196 µM)	64 µg/mL (≈ 196 µM)	64 µg/mL (≈ 196 µM)	64 µg/mL (≈ 196 µM)	64 µg/mL (≈ 196 µM)	64 µg/mL (≈ 196 µM)	128 µg/mL (≈ 392 µM)	128 µg/mL (≈ 392 µM)	128 µg/mL (≈ 392 µM)	128 µg/mL (≈ 392 µM)	128 µg/mL (≈ 392 µM)
CC(NO)c1c[nH]c2ccccc12 (configuration not stated)	64 µg/mL (≈ 363 µM)	128 µg/mL (≈ 726 µM)	128 µg/mL (≈ 726 µM)	64 µg/mL (≈ 363 µM)	128 µg/mL (≈ 726 µM)	64 µg/mL (≈ 363 µM)	128 µg/mL (≈ 726 µM)	128 µg/mL (≈ 726 µM)	128 µg/mL (≈ 726 µM)	–	–	–	–	–
CC(c1c[nH]c2ccccc12)N(O)Cc1ccccc1 (configuration not stated)	64 µg/mL (≈ 240 µM)	128 µg/mL (≈ 481 µM)	128 µg/mL (≈ 481 µM)	64 µg/mL (≈ 240 µM)	128 µg/mL (≈ 481 µM)	64 µg/mL (≈ 240 µM)	128 µg/mL (≈ 481 µM)	128 µg/mL (≈ 481 µM)	128 µg/mL (≈ 481 µM)	–	–	–	–	–
CC(NO)c1c[nH]c2ccc(F)cc12 (configuration not stated)	64 µg/mL (≈ 330 µM)	64 µg/mL (≈ 330 µM)	64 µg/mL (≈ 330 µM)	64 µg/mL (≈ 330 µM)	64 µg/mL (≈ 330 µM)	64 µg/mL (≈ 330 µM)	64 µg/mL (≈ 330 µM)	64 µg/mL (≈ 330 µM)	64 µg/mL (≈ 330 µM)	–	–	–	–	–
CC(C)(C)OC(=O)NCC(NO)c1c[nH]c2cc(F)ccc12 (configuration not stated)	> 128 µg/mL	> 128 µg/mL	> 128 µg/mL	> 128 µg/mL	> 128 µg/mL	> 128 µg/mL	> 128 µg/mL	> 128 µg/mL	> 128 µg/mL	–	–	–	–	–
CC(C)(C)OC(=O)NCC(NO)c1c[nH]c2cccc(Br)c12 (configuration not stated)	128 µg/mL (≈ 346 µM)	128 µg/mL (≈ 346 µM)	128 µg/mL (≈ 346 µM)	128 µg/mL (≈ 346 µM)	128 µg/mL (≈ 346 µM)	128 µg/mL (≈ 346 µM)	128 µg/mL (≈ 346 µM)	128 µg/mL (≈ 346 µM)	128 µg/mL (≈ 346 µM)	–	–	–	–	–
CC(C)(C)OC(=O)NCC(NO)c1c[nH]c2ccc(I)cc12 (configuration not stated)	64 µg/mL (≈ 153 µM)	32 µg/mL (≈ 76.7 µM)	32 µg/mL (≈ 76.7 µM)	64 µg/mL (≈ 153 µM)	32 µg/mL (≈ 76.7 µM)	64 µg/mL (≈ 153 µM)	32 µg/mL (≈ 76.7 µM)	32 µg/mL (≈ 76.7 µM)	32 µg/mL (≈ 76.7 µM)	–	–	–	–	–
CC(C)(C)OC(=O)NCC(NO)c1c[nH]c2ccc(Br)cc12 (configuration not stated)	64 µg/mL (≈ 173 µM)	32 µg/mL (≈ 86.4 µM)	32 µg/mL (≈ 86.4 µM)	64 µg/mL (≈ 173 µM)	32 µg/mL (≈ 86.4 µM)	64 µg/mL (≈ 173 µM)	32 µg/mL (≈ 86.4 µM)	32 µg/mL (≈ 86.4 µM)	32 µg/mL (≈ 86.4 µM)	–	–	–	–	–
CC(C)(C)OC(=O)NCC(NO)c1c[nH]c2cc(Cl)ccc12 (configuration not stated)	> 128 µg/mL	128 µg/mL (≈ 393 µM)	128 µg/mL (≈ 393 µM)	> 128 µg/mL	128 µg/mL (≈ 393 µM)	> 128 µg/mL	128 µg/mL (≈ 393 µM)	128 µg/mL (≈ 393 µM)	128 µg/mL (≈ 393 µM)	–	–	–	–	–
CC(NO)c1c[nH]c2ccc(Br)cc12 (configuration not stated)	64 µg/mL (≈ 251 µM)	64 µg/mL (≈ 251 µM)	64 µg/mL (≈ 251 µM)	64 µg/mL (≈ 251 µM)	64 µg/mL (≈ 251 µM)	64 µg/mL (≈ 251 µM)	64 µg/mL (≈ 251 µM)	64 µg/mL (≈ 251 µM)	64 µg/mL (≈ 251 µM)	–	–	–	–	–
